In ChEMBL document CHEMBL4325919, “3,5-Disubstituted-indole-7-carboxamides as IKKβ Inhibitors: Optimization of Oral Activity via the C3 Substituent” (ACS Med Chem Lett, 2018):
≈ marks a conversion by molar mass, not a printed value.

Key:
[1] = Plasma clearance in Sprague-Dawley rat at 2 mg/kg, po or 1 mg/kg, iv; type: ADME, organism-based
In short: (§1)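 Male Sprague Dawley rats, n=2 (n=3 for one compound). The i.v. leg used 5% DMSO with 20% Cavitron and the oral leg 5% DMSO with 6% Cavitron. Oral doses were 2 mg/kg, or 2.1 mg/kg where stated. The i.v. dose was 1 mg/kg. Clearance is plasma clearance.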

[2] = Half life in Sprague-Dawley rat at 2 mg/kg, po or 1 mg/kg, iv; type: ADME, organism-based; conditions: in vivo; in short: as §1
[3] = Volume of distribution at steady state in Sprague-Dawley rat at 2 mg/kg, po or 1 mg/kg, iv; type: ADME, organism-based; conditions: in vivo, read-out: Vdss; in short: as §1
[4] = AUC in Sprague-Dawley rat at 2 mg/kg, po; type: ADME, organism-based; conditions: in vivo; in short: as §1
[5] = Oral bioavailability in Sprague-Dawley rat at 2 mg/kg; type: ADME, organism-based; conditions: in vivo; in short: as §1
Rattus norvegicus [6] = assay: (§2) Antiinflammatory activity in LPS-induced rat neutrophilia model assessed as inhibition of LPS-induced increase in neutrophils in bronchoalveolar lavage at 100 umol/kg, po administered 30 mins prior to 20 mins nebulized LPS challenge and measured after 4 hrs by diff quick staining based hemocytometric method relative to control; type: functional
[7] = Permeability of the compound by PAMPA; type: ADME; conditions: read-out: permeability
[8] = molecular target: T1, Inhibitor of nuclear factor kappa-B kinase subunit beta (Homo sapiens, UniProt O14920); assay: Inhibition of IKKbeta in human CD14-positive monocytes assessed as reduction in LPS-stimulated TNFalpha secretion preincubated for 30 mins followed by LPS stimulation and measured after 24 hrs by Alpha screen assay; type: cell-based
T1 sequence (O14920 whole entry): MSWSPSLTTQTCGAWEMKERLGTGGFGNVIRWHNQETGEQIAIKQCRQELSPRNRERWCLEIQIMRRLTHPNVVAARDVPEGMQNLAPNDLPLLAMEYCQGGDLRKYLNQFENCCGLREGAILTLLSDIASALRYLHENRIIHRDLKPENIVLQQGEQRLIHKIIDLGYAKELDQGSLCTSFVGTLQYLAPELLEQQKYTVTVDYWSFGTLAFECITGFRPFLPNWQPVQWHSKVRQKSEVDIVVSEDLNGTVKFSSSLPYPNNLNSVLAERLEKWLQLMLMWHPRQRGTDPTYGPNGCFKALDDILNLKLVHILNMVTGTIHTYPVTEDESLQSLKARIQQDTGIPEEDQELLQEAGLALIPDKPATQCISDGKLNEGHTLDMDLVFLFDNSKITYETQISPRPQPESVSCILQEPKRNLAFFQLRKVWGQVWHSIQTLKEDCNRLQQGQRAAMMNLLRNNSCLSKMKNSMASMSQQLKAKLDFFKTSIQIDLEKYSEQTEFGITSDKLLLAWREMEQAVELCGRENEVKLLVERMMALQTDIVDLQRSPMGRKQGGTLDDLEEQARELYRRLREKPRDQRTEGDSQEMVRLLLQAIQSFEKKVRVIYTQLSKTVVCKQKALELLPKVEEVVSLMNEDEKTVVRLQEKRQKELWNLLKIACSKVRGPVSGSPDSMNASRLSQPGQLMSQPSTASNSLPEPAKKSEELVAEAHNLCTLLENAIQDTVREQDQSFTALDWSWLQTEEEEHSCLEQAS

[9] = molecular target: T1, Inhibitor of nuclear factor kappa-B kinase subunit beta; assay: Inhibition of recombinant human C-terminal GST-tagged IKKbeta (1 to 737 residues) expressed in baculovirus expression system using GST-IkBalpha substrate measured after 30 mins by TR-FRET assay
In short: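 IKK pIC50 values are the mean of more than 2 determinations unless noted otherwise. Compounds were tested as racemic mixtures.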

[10] = Kinetic aqueous solubility of the compound by UV-HPLC analysis; type: physicochemical; conditions: buffer; read-out: Kinetic_solubility
Rattus norvegicus [11] = assay: as §2, with “50” for “100”; type: functional

Row | clearance [1] [mL/min/kg] | half-life [2] [h] | Vd [3] [L/kg] | AUC [4] [ng·h/mL] | bioavailability [5] [%] | Papp [7] [×10⁻⁶ cm/s] | IC50 [8] [nM] | IC50 [9] [nM] | solubility kinetic [10] [µM] | Compound | inhibition in vivo at 100 µmol/kg (Rattus norvegicus [6]) [%] | inhibition in vivo at 50 µmol/kg (Rattus norvegicus [11]) [%]
1 | 16 | 1.15 | 1 | 1220 | 58 | 25 | 190 | – | – | CCS(=O)(=O)N1CCC(c2c[nH]c3c(C(N)=O)cc(-c4ccccc4)cc23)CC1 | 30 | –
2 | – | – | – | – | – | – | – | 126 | – | CC(=O)CCc1c[nH]c2c(C(N)=O)cc(-c3ccccc3)cc12 | – | –
3 | 4 | 4.6 | 1 | 998 | 12 | 16 | 50 | 10 | 185 (≈ 91.5 µg/mL) | NC(=O)c1cc(-c2ccccc2)cc2c(C3CCN(S(=O)(=O)CCCN4CCCC4)CC3)c[nH]c12 | – | –
4 | – | – | – | – | – | – | – | 79.4 | – | NC(=O)c1cc(-c2ccccc2)cc2c([C@@H]3C[C@H]4CC[C@@H](C3)S4(=O)=O)c[nH]c12 | – | –
5 | 14 | 4.43 | 3 | 48 | 3 | 0.3 | 140 | 7.94 | 33 (≈ 14.1 µg/mL) | NCCS(=O)(=O)N1CCC(c2c[nH]c3c(C(N)=O)cc(-c4ccccc4)cc23)CC1 | – | –
6 | 8.9 | 1.18 | 0.43 | 2030 | 53 | 31.8 | 200 | 31.6 | 36 (≈ 18.4 µg/mL) | NC(=O)c1cc(-c2ccccc2)cc2c(C3CCN(S(=O)(=O)CCCN4CCOCC4)CC3)c[nH]c12 | – | 30
7 | – | – | – | – | – | – | – | 79.4 | – | NC(=O)c1cc(-c2ccccc2)cc2c(C3CCC(=O)C3)c[nH]c12 (stereo not drawn) | – | –
8 | – | – | – | – | – | 14 | – | 20 | 85 (≈ 43.2 µg/mL) | NC(=O)c1cc(-c2ccccc2)cc2c(C3CCN(S(=O)(=O)CCCNC4CCCC4)CC3)c[nH]c12 | – | –

The next lines start with the compound.

Row | Compound | clearance [1] [mL/min/kg] | half-life [2] [h] | Vd [3] [L/kg] | AUC [4] [ng·h/mL] | bioavailability [5] [%] | Papp [7] [×10⁻⁶ cm/s] | IC50 [8] [nM] | IC50 [9] [nM] | solubility kinetic [10] [µM] | inhibition in vivo at 100 µmol/kg (Rattus norvegicus [6]) [%] | inhibition in vivo at 50 µmol/kg (Rattus norvegicus [11]) [%]
9 | NC(=O)c1cc(-c2ccccc2)cc2c(C3CCC(=O)CC3)c[nH]c12 | – | – | – | – | – | – | – | 501 | – | – | –
10 | NC(=O)c1cc(-c2ccccc2)cc2c(C3CCC(=O)N3)c[nH]c12 (stereo not drawn) | – | – | – | – | – | – | – | 39.8 | – | – | –
11 | NC(=O)c1cc(-c2ccccc2)cc2c(C3CCN(S(=O)(=O)CCCN4CCCCC4)CC3)c[nH]c12 | – | – | – | – | – | 24 | – | 7.94 | 162 (≈ 82.4 µg/mL) | – | –
12 | NC(=O)c1cc(-c2ccccc2)cc2c(C3CCN(S(=O)(=O)CCN4CCOCC4)CC3)c[nH]c12 | – | – | – | – | – | 31 | – | 7.94 | 41 (≈ 20.4 µg/mL) | – | –
13 | NC(=O)c1cc(-c2ccccc2)cc2c(C3CCN(S(=O)(=O)CCCN4CCCCCC4)CC3)c[nH]c12 | – | – | – | – | – | 29 | – | 6.31 | 93 (≈ 48.6 µg/mL) | – | –
